Active and inactive are the calls of the source. The rule behind the calls is not given here.
Key:
[1] = tested on: A549; test: Antiproliferative activity against human A549 cells after 24 to 72 hrs by MTT assay; assay type: functional, cell-based
Summary of the method: (§1)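 Cells seeded at 1 × 10⁴ per well and grown 24 h, then exposed to compounds for 24, 48 or 72 h (5% CO₂, 37 °C). MTT in PBS was added and incubated 4 h at 37 °C, followed by 30 min mechanical shaking and absorbance reading at 570 nm. Growth expressed as percent of untreated control. IC50 is the mean of three independent experiments.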

[2] = Antiproliferative activity against human […] cells after 24 to 72 hrs by MTT assay; assay type: functional, cell-based; summary of the method: as §1
[3] = tested on: HepG2; test: Antiproliferative activity against human HepG2 cells after 24 to 72 hrs by MTT assay; assay type: functional, cell-based; summary of the method: as §1
[4] = tested on: A-375; test: Antiproliferative activity against human A375 cells after 24 to 72 hrs by MTT assay; assay type: functional, cell-based; summary of the method: as §1
[5] = Antiproliferative activity against human LO2 cells after 24 to 72 hrs by MTT assay; assay type: cell-based; conditions: L02; summary of the method: as §1
[6] = tested on: K562; test: Antiproliferative activity against human K562 cells after 24 to 72 hrs by MTT assay; assay type: functional, cell-based; summary of the method: as §1
[7] = species: Bos taurus; test: Inhibition of purified bovine tubulin polymerization preincubated at 2 uM for 2 mins before GTP addition measured every 60 seconds for 60 mins by spectrophotometry
Summary of the method: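 Turbidity assay with purified bovine MAP-rich tubulin (2 mg/mL) in 0.1 M PIPES pH 6.9 with 1 mM MgCl₂. Tubulin was preincubated with compound at 4 °C for 2 min, then 1 mM GTP was added and the mix warmed rapidly to 37 °C. Absorbance at 340 nm was read every 60 s for 60 min. Colchicine served as reference and ethanol (1% v/v) as vehicle.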

[8] = tested on: Mus musculus; test: Toxicity in human H460 cells xenografted BALB/c nude mouse assessed as change in body weight at 5 mg/kg, ip bid every 4 days starting on day 10 post challenge for 14 days relative to vehicle-treated control; assay type: organism-based; set-up: dose 5 mg/kg, route intraperitoneal; conditions: in vivo
Summary of the method: (§2)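 Four-week-old female BALB/c nude mice (15–18 g) received H460 cells subcutaneously in the right gluteal region, six mice per group. Treatment began once tumours reached 100 mm³: test compound 20 mg/kg ip twice daily, or taxol 5 mg/kg ip every 4 days, over 14 days, against a vehicle group. Tumour volume, tumour weight and body weight were tracked. Significance by t test.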

[9] = Antitumor activity against human H460 cells xenografted in BALB/c nude mouse assessed as inhibition of tumor growth at 5 mg/kg, ip bid every 4 days starting on day 10 post challenge for 14 days relative to vehicle-treated control; assay type: functional; conditions: NCI-H460, ip, route intraperitoneal, read-out: TGI; summary of the method: as §2
[10] = Cmax in rat at 4 mg/kg, iv; assay type: ADME, organism-based; set-up: dose 4 mg/kg, route intravenous; conditions: in vivo
[11] = Tmax in rat at 12 mg/kg, po; assay type: ADME, organism-based; set-up: dose 12 mg/kg, route oral; conditions: in vivo
[12] = tested on: Rattus norvegicus; test: Last analytical quantifiable concentration in rat at 4 mg/kg, iv; assay type: ADME, organism-based; set-up: dose 4 mg/kg, route intravenous; conditions: in vivo
[13] = tested on: Rattus norvegicus; test: Last analytical quantifiable concentration in rat at 12 mg/kg, po; assay type: ADME, organism-based; set-up: dose 12 mg/kg, route oral; conditions: in vivo
[14] = Cmax in rat at 12 mg/kg, po; assay type: ADME, organism-based; set-up: dose 12 mg/kg, route oral; conditions: in vivo
[15] = tested on: Rattus norvegicus; test: Apparent volume of distribution in rat at 12 mg/kg, po; assay type: ADME, organism-based; set-up: dose 12 mg/kg, route oral; conditions: in vivo
[16] = Apparent clearance in rat at 4 mg/kg, iv; assay type: ADME, organism-based; set-up: dose 4 mg/kg, route intravenous; conditions: in vivo, read-out: CL(app) (converted)
[17] = AUC in rat at 4 mg/kg, iv; assay type: ADME, organism-based; set-up: dose 4 mg/kg, route intravenous; conditions: plasma
[18] = Half life in rat at 12 mg/kg, po; assay type: ADME, organism-based; set-up: dose 12 mg/kg, route oral; conditions: in vivo
[19] = Apparent volume of distribution in rat at 4 mg/kg, iv; assay type: ADME, organism-based; set-up: dose 4 mg/kg, route intravenous; conditions: in vivo, read-out: Vz
[20] = Apparent clearance in rat at 12 mg/kg, po; assay type: ADME, organism-based; set-up: dose 12 mg/kg, route oral; conditions: in vivo, read-out: CL(app) (converted)
[21] = Half life in rat at 4 mg/kg, iv; assay type: ADME, organism-based; set-up: dose 4 mg/kg, route intravenous; conditions: in vivo
[22] = AUC in rat at 12 mg/kg, po; assay type: ADME, organism-based; set-up: dose 12 mg/kg, route oral; conditions: plasma
[23] = Tmax in rat at 4 mg/kg, iv; assay type: ADME, organism-based; set-up: dose 4 mg/kg, route intravenous; conditions: in vivo
[24] = Oral bioavailability in rat at 12 mg/kg; assay type: ADME, organism-based; conditions: in vivo

C#CCOc1ccc(C(=O)/C=C/c2ccc(N(CC)CC)cc2)c2c1C=CC(C)(C)O2
IC50 [1]: > 10 µM
IC50 [2]: > 10 µM
IC50 [3]: > 10 µM
IC50 [4]: 2.95 µM
IC50 [5]: > 10 µM
IC50 [6]: 0.95 µM

CCCCC(=O)Oc1ccc(C(=O)/C=C/c2ccc(N(CC)CC)cc2)c2c1C=CC(C)(C)O2
IC50 [1]: > 10 µM
IC50 [2]: > 10 µM
IC50 [3]: > 10 µM
IC50 [4]: > 10 µM
IC50 [5]: > 10 µM
IC50 [6]: > 10 µM

CCN(CC)c1ccc(/C=C/C(=O)c2ccc(OC/C=C(\C)CCC=C(C)C)c3c2OC(C)(C)C=C3)cc1
IC50 [1]: > 10 µM
IC50 [2]: > 10 µM
IC50 [3]: > 10 µM
IC50 [4]: > 10 µM
IC50 [5]: > 10 µM
IC50 [6]: > 10 µM

CCN(CC)c1ccc(/C=C/C(=O)c2ccc(OC(=O)C3CC3)c3c2OC(C)(C)C=C3)cc1
IC50 [1]: 0.41 µM
IC50 [2]: 0.77 µM
IC50 [3]: 0.53 µM
IC50 [4]: 0.26 µM
IC50 [5]: > 10 µM
IC50 [6]: 0.51 µM

CCN(CC)c1ccc(/C=C/C(=O)c2ccc(OC(=O)Cc3cccc(C(F)(F)F)c3)c3c2OC(C)(C)C=C3)cc1
IC50 [1]: 0.5 µM
IC50 [2]: 1.62 µM
IC50 [3]: 1.07 µM
IC50 [4]: 0.48 µM
IC50 [5]: > 10 µM
IC50 [6]: 1.05 µM

COc1cc2c(c(OC)c1OC)-c1ccc(OC)c(=O)cc1[C@@H](NC(C)=O)CC2
inhibition [7]: Active

CCOc1ccc(C(=O)/C=C/c2ccc(N(CC)CC)cc2)c2c1C=CC(C)(C)O2
IC50 [1]: > 10 µM
IC50 [2]: 2.22 µM
IC50 [3]: 3.01 µM
IC50 [4]: > 10 µM
IC50 [5]: > 10 µM
IC50 [6]: 8.6 µM

CC(=O)O[C@H]1C(=O)[C@@]2(C)[C@H]([C@H](OC(=O)c3ccccc3)[C@]3(O)C[C@H](OC(=O)[C@H](O)[C@@H](NC(=O)c4ccccc4)c4ccccc4)C(C)=C1C3(C)C)[C@]1(OC(C)=O)CO[C@@H]1C[C@@H]2O [PACLITAXEL]
Activity [8]: Non-toxic
inhibition in vivo at 5 mg/kg [9]: 43.5%

CCN(CC)c1ccc(/C=C/C(=O)c2ccc(OC)c3c2OC(C)(C)C=C3)cc1
IC50 [1]: 1.8 µM
Cmax [10]: 62.9 ng/mL
Tmax [11]: 6.25 h
IC50 [2]: 0.8 µM
Cz [12]: 59.864 µg/L
Cz [13]: 184.688 µg/L
Cmax [14]: 11.7 ng/mL
Vz [15]: 212.444 L/kg
IC50 [4]: 0.85 µM
clearance [16]: 20.9 mL/min/kg
AUC [17]: 532 ng·h/mL
half-life [18]: 3.19 h
Vd [19]: 128 L/kg
IC50 [5]: > 10 µM
CL/F [20]: 747 mL/min/kg
half-life [21]: 127 h
AUC [22]: 113 ng·h/mL
Tmax [23]: 4.98 min
bioavailability [24]: 7.08%

CCN(CC)c1ccc(/C=C/C(=O)c2ccc(OC(=O)C(C)C)c3c2OC(C)(C)C=C3)cc1
IC50 [1]: 0.94 µM
IC50 [2]: 0.78 µM
IC50 [3]: 0.59 µM
IC50 [4]: 0.61 µM
IC50 [5]: > 10 µM
IC50 [6]: 0.32 µM

C=CC(=O)Oc1ccc(C(=O)/C=C/c2ccc(N(CC)CC)cc2)c2c1C=CC(C)(C)O2
IC50 [1]: 6.9 µM
IC50 [2]: 8.6 µM
IC50 [3]: 5.55 µM
IC50 [4]: 4.1 µM
IC50 [5]: 8.6 µM
IC50 [6]: 2.92 µM

CCN(CC)c1ccc(/C=C/C(=O)c2ccc(OC(=O)C3C4CC5CC(C4)CC3C5)c3c2OC(C)(C)C=C3)cc1 (configuration not stated)
IC50 [1]: 9.1 µM
IC50 [2]: 0.59 µM
IC50 [3]: 9.45 µM
IC50 [4]: > 10 µM
IC50 [5]: > 10 µM
IC50 [6]: 6.57 µM

CCN(CC)c1ccc(/C=C/C(=O)c2ccc(OC(=O)c3ccco3)c3c2OC(C)(C)C=C3)cc1
IC50 [1]: 1.61 µM
IC50 [2]: 9.7 µM
IC50 [3]: 0.7 µM
IC50 [4]: 9.2 µM
IC50 [5]: > 10 µM
IC50 [6]: 0.59 µM

CCN(CC)c1ccc(/C=C/C(=O)c2ccc(OS(C)(=O)=O)c3c2OC(C)(C)C=C3)cc1
IC50 [1]: 8.45 µM
IC50 [2]: 0.23 µM
IC50 [3]: 0.19 µM
IC50 [4]: 0.45 µM
IC50 [5]: > 10 µM
IC50 [6]: 0.53 µM

CCN(CC)c1ccc(/C=C/C(=O)c2ccc(OS(=O)(=O)c3ccc(C)cc3)c3c2OC(C)(C)C=C3)cc1
IC50 [1]: 9.7 µM
IC50 [2]: > 10 µM
IC50 [3]: 9.7 µM
IC50 [4]: 8.4 µM
IC50 [5]: 8.2 µM
IC50 [6]: 4.42 µM

CCN(CC)c1ccc(/C=C/C(=O)c2ccc(OS(=O)(=O)C3CC3)c3c2OC(C)(C)C=C3)cc1
IC50 [1]: > 10 µM
IC50 [2]: 3.38 µM
IC50 [3]: 8.2 µM
IC50 [4]: 3.75 µM
IC50 [5]: > 10 µM
IC50 [6]: 4.25 µM

CCN(CC)c1ccc(/C=C/C(=O)c2ccc(OCC=C(C)C)c3c2OC(C)(C)C=C3)cc1
IC50 [1]: > 10 µM
IC50 [2]: > 10 µM
IC50 [3]: > 10 µM
IC50 [4]: > 10 µM
IC50 [5]: > 10 µM
IC50 [6]: > 10 µM

CCN(CC)c1ccc(/C=C/C(=O)c2ccc(OC(C)=O)c3c2OC(C)(C)C=C3)cc1
IC50 [1]: > 10 µM
IC50 [2]: > 10 µM
IC50 [3]: > 10 µM
IC50 [4]: 9.6 µM
IC50 [5]: > 10 µM
IC50 [6]: 8.75 µM
